Source: PubChem BioAssay (The Scripps Research Institute Molecular Screening Center)
OX1R antag-1 – OX1R (HCRTR1) antagonists, primary screen, fluorescence, CHO/OX1R cells, Fluo-8 calcium, orexin A; Orexin/Hypocretin receptor type 1 (Homo sapiens), O43613; Fluo-8 calcium fluorescence; inhibition, % at 5 µM; 0.43% of 330,000 active; AID 434989, 2010;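 active means inhibition above its plate's threshold, mean inhibition of all tested compounds on the plate plus 3 SD, cut at about 37% in these data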
Target sequence (O43613 whole entry, looked up): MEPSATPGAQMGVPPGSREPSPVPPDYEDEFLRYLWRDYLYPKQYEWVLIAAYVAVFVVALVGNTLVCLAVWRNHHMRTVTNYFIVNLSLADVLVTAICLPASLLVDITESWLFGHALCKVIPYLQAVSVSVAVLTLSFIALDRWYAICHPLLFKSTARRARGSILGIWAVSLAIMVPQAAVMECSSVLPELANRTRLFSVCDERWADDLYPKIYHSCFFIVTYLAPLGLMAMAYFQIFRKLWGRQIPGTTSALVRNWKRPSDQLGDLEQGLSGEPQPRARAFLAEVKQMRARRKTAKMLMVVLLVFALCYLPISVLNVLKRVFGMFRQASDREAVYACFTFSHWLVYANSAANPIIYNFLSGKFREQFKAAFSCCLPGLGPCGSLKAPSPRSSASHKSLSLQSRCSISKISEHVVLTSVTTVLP
OX1R antag-2 – antagonists of human orexin 1 receptor (OX1R); Orexin/Hypocretin receptor type 1 (Homo sapiens), O43613; OX1R-expressing cells, FRET antagonist read-out; inhibition, % at 6.6 µM; 1.8% of 330,000 active; AID 485270, 2010; in the data active means inhibition mostly above about 38%, no sharp cut-off; inactive means mostly below about 40%
TAAR1 antag – human TAAR1 antagonists, primary screen, Fluo-8 calcium fluorescence, CHO RD-HGA16 cells; Trace amine-associated receptor 1 (Homo sapiens), Q96RJ0; 1.5% of 360,000 active; antagonist; inhibition, % at 3 µM;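 active means inhibition above a per-plate cutoff, the mean inhibition of test compounds on that plate plus 3 SD, cut at about 49% in these data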
Target sequence (Q96RJ0 whole entry, looked up): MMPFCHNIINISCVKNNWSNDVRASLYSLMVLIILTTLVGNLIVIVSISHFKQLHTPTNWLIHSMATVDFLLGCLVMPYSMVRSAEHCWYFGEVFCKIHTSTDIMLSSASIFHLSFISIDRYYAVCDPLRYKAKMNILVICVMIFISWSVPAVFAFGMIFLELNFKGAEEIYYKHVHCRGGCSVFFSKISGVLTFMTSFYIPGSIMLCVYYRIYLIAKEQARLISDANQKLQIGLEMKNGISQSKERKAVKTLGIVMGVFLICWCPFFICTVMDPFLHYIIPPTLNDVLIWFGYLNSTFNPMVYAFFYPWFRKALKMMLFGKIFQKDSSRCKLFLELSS
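test system = CHO RD-HGA16 cells bearing hTAAR1 | replication = singlicate | controls = DMSO-only wells and EC80 β-PEA-stimulated wells | reagent = EC80 β-phenethylamine stimulus | read-out basis = percent inhibition of PEA-evoked calcium signal, max/basal emission ratio | schedule = seeding 17-24 h prior, 75-min 37 °C, 30-min RT dye loading | signal = kinetic Fluo-8 calcium fluorescence measurement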
TAAR1 ag – human TAAR1 agonists, primary screen, Fluo-8 calcium fluorescence, CHO RD-HGA16 cells | vehicle wells 0%, saturating PEA agonist 100% | Trace amine-associated receptor 1 (Homo sapiens), Q96RJ0 | AID 624467, 2012 | 0.99% of 360,000 active | activation, % at 3 µM;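 active means activation above the mean activation of all test compounds in the run plus 3 SD, cut at about 38% in these data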
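Test system: RD-HGA16 (CHO) cells co-expressing Gα16 and hTAAR1 / Benchmarks: DMSO vehicle as 0%, PEA at EC100 as 100% / Repeats: no replicates (n 1) / Measure: % activation from peak over basal fluorescence ratio, DMSO-to-PEA scaled / Timing: 17-24 h plating, Fluo-8 75 min 37 °C, 30 min RT / Technique: kinetic Fluo-8 calcium fluorescence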
GPR7 antagonist – GPR7 receptor antagonists, primary screen, cell-based, fluorescence, single concentration | GPR7-expressing cells, fluorescence antagonist assay | inhibition, % at 4.4 µM | Neuropeptides B/W receptor type 1 (Homo sapiens), P48145 | 1.1% of 290,000 active | AID 1861, 2009; in the data active means inhibition above about 16%, passing the limit was not always enough;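 further: cells stimulated with the agonist NPW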
CHO parental Ca – ATP-evoked calcium signal inhibitors, parental CHO, primary screen, counter-screen for OX1R antagonist project, cell-based, fluorescence, Fluo-8 calcium dye; parental CHO-K1, ATP-induced calcium, Fluo-8 fluorescence; inhibition, % at 5.6 µM; 0.63% of 330,000 active; AID 463079, 2010;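 active means inhibition above that plate's mean sample inhibition plus 3 SD, cut at about 26% in these data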
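Assay system: untransfected parental CHO cell line. Also added: ATP agonist challenge. Dosing: one dose, 5.6 µM nominal. Measured by: Fluo-8 fluorescence. Read-out: % inhibition. Benchmarks: ATP wells versus no-ATP DMSO wells. Repeats: no replicates.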
GPR7 antag cf – GPR7 receptor antagonists, confirmation, cell-based, fluorescence, single concentration; AID 1952, 2009; shares compounds with GPR7 antagonist; inhibition, % at 4.4 µM; GPR7-expressing cells, calcium fluorescence antagonist mode; 52% of 2,400 active; in the data active means inhibition above about 24%;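 further: stimulated with the GPR7 agonist NPW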
MCHR1 antag – MCHR1 antagonists in cells, counter-screen for GPR7 antagonist project, cell-based, fluorescence, human; shares compounds with GPR7 antagonist; MCHR1-expressing cells, fluorescence antagonist assay; inhibition, % at 4.4 µM; 62% of 2,400 active; AID 2148, 2009; in the data active means inhibition above about 22%
Large screens that a line does not name were inactive (follow-up assays come after a bar, where shown). An excerpt weighted towards active compounds, which were near 4.6% of everything screened.

CCCCC1CC(CSc2ncn[nH]2)OC1=O (stereo not drawn)	none
Cc1ccc(-c2csc(NC(=O)/C=C/c3cccs3)n2)cc1C	none
CCCN(CCC)C1=CC(=[N+]2CCCC2)CC(C)(C)C1	GPR7 antagonist 51.9 | GPR7 antag cf 57.8 | MCHR1 antag 51.1
N=c1c(C(=O)NC2CCCCC2)cc2c(=O)n3ccccc3nc2n1CCc1ccccc1	GPR7 antagonist 32 | GPR7 antag cf 39 | MCHR1 antag 25
COc1ccccc1N1CCN(C(=O)/C=C/c2cccs2)CC1	none
O=C(NC1CCCCCCC1)C1c2ccccc2C(=O)N1Cc1ccco1 (stereo not drawn)	GPR7 antagonist 39.4 | GPR7 antag cf 25.3 | MCHR1 antag inactive
CCc1nc2ccc(C(=O)N3CCN(c4ccc([N+](=O)[O-])cc4)CC3)cc2nc1CC	GPR7 antagonist 29 | GPR7 antag cf 24 | MCHR1 antag 86
COC(=O)c1ccc(NC(=O)Nc2cccc(F)c2)cc1	TAAR1 ag 39, GPR7 antagonist 32 | GPR7 antag cf 54 | MCHR1 antag 65
Cc1cc2c(c(=O)o1)[C@@]1(C(=O)Nc3ccccc31)C1=C(CCCC1=O)O2	none (no result: OX1R antag-1, OX1R antag-2, GPR7 antagonist, CHO parental Ca)
CC(C)c1ccc(N(C(=O)c2snc(C(N)=O)c2N)C(C(=O)NCC2CCCO2)c2ccc(N(C)C)cc2)cc1 (stereo not drawn)	TAAR1 antag 55 (no result: OX1R antag-1, OX1R antag-2, CHO parental Ca)
COc1ccc(-c2sc3ccc(OC)cc3c2C#CCCO)cc1	none (no result: TAAR1 antag, TAAR1 ag)
Cc1ccc(-n2cccn2)c(CN2CCC(CO)(CCc3ccccc3)CC2)c1	GPR7 antagonist 21 (no result: OX1R antag-1, OX1R antag-2, CHO parental Ca) | GPR7 antag cf 32 | MCHR1 antag 28
Cc1cccc(OCC(=O)Nc2ccccc2N2CCN(C)CC2)c1	GPR7 antagonist 31 | GPR7 antag cf inactive | MCHR1 antag 49
CCC(=O)N(C(=O)CC)N1CCN(c2ccncc2S(=O)(=O)N2CCCCC2)CC1	GPR7 antagonist 34 | GPR7 antag cf 45 | MCHR1 antag 30
COc1cc(Cl)c(C)cc1NC(=O)CSc1nnc(CCC(=O)O)c(=O)[nH]1	none
O=C(Cn1cnc2cc([N+](=O)[O-])ccc2c1=O)Nc1ccc(Br)cc1	none
Cc1cc2c(Nc3ccccc3)ncnc2s1	none
COC(=O)C1=C(C)N=C2SCCC(=O)N2C1c1ccc(OC(=O)c2ccco2)cc1 (stereo not drawn)	none (no result: OX1R antag-1, OX1R antag-2, CHO parental Ca)
O=C(CCC1CCCCC1)NCCN1C2=NC[C@@H](Cc3ccccc3)N2C[C@H]1Cc1ccc(O)cc1	GPR7 antagonist 46 | GPR7 antag cf 55 | MCHR1 antag 30
COc1cc(SC#N)ccc1N=Cc1c(C)[nH]n(-c2ccc(Cl)cc2)c1=O	none
O=C(COc1ccc(Cl)cc1)Nc1ccc2c(c1)C(=O)NC2=O	GPR7 antagonist 33 | GPR7 antag cf 24 | MCHR1 antag 27
O=C1NC(Cc2ccc(O)cc2)c2nc3cc(F)c(F)cc3c(=O)n2-c2ncccc21 (stereo not drawn)	none (no result: OX1R antag-1, OX1R antag-2, GPR7 antagonist, CHO parental Ca)
COc1cc(C(=O)N/N=C/c2sccc2C)cc(OC)c1OC	GPR7 antagonist 28 (no result: OX1R antag-1, OX1R antag-2, CHO parental Ca) | GPR7 antag cf 29 | MCHR1 antag 31
CCC(=O)N/C(=N/c1nc(C)cc(C)n1)Nc1ccc(OC)cc1	GPR7 antagonist 35 | GPR7 antag cf inactive | MCHR1 antag inactive
CCC(CO)NC1=CC(=O)CCC1 (stereo not drawn)	none
CC(C)CC(=O)NC(=S)Nc1ccc(S(=O)(=O)NC(C)(C)C)cc1	none
COc1ccc(C)cc1NC(=O)c1nn(-c2ccccc2)cc1OC	OX1R antag-2 48
Cn1c(=O)c2[nH]c(C3CC3)nc2n(C)c1=O	none (no result: OX1R antag-1, OX1R antag-2, GPR7 antagonist, CHO parental Ca)
COc1ccc(NC(=O)N(C)C[C@H]2Oc3c(NC(=O)Nc4ccccc4)cccc3C(=O)N([C@H](C)CO)C[C@@H]2C)cc1	none (no result: GPR7 antagonist)
O=C(Nc1ccc(OC(F)F)c(Cl)c1)Nc1ccc2c(c1)OCO2	OX1R antag-1 45, GPR7 antagonist 26, CHO parental Ca 37 | GPR7 antag cf inactive | MCHR1 antag 56
CN(C)CCN1CCN(C2CN(Cc3cn(Cc4ccccc4)nn3)S(=O)(=O)C2)CC1 (stereo not drawn)	none (no result: OX1R antag-1, OX1R antag-2, GPR7 antagonist, CHO parental Ca)
COc1cccc(C(=O)NNS(=O)(=O)c2ccc(C)cc2)c1	none
COc1ccc(CC2(CO)CCN(C(C)Cc3ccc(Cl)cc3)CC2)cc1 (stereo not drawn)	GPR7 antagonist 21 | GPR7 antag cf inactive | MCHR1 antag inactive
COc1cc(-c2c(C(=O)c3ccccc3)[nH]c(N)c2C(=O)NCCc2c[nH]c3ccccc23)ccc1F	none (no result: OX1R antag-1, OX1R antag-2, GPR7 antagonist, CHO parental Ca)
Cc1c(C(=O)N(C)CCC#N)oc2ccc(S(=O)(=O)N3CCOCC3)cc12	none
CC1(C(=O)Nc2cccc3ncccc23)CCN1C(=O)CCc1ccccc1 (stereo not drawn)	none (no result: OX1R antag-1, OX1R antag-2, GPR7 antagonist, CHO parental Ca)
O=[N+]([O-])c1ccc(N2CCN(C(=S)NCc3ccc(Cl)cc3)CC2)cc1	OX1R antag-1 51, GPR7 antagonist 51, CHO parental Ca 84 | GPR7 antag cf 81 | MCHR1 antag 87
Cc1ccc([N+](=O)[O-])cc1NC(=O)Cc1ccc(F)cc1	none
O=C(c1cccs1)N1CCC(c2ccccc2)C1 (stereo not drawn)	GPR7 antagonist 21 | GPR7 antag cf inactive | MCHR1 antag inactive
N=c1c(C(=O)NCCc2ccccc2)cc2c(=O)n3ccccc3nc2n1CCCN1CCOCC1	OX1R antag-2 45, GPR7 antagonist 37 | GPR7 antag cf 35 | MCHR1 antag inactive
CC(=O)c1ccc(NC(=S)NC(C)c2ccc(Cl)cc2Cl)cc1 (stereo not drawn)	OX1R antag-1 73, TAAR1 ag 41, GPR7 antagonist 44, CHO parental Ca 64 | GPR7 antag cf 61 | MCHR1 antag 73
O=C(COc1ccc(Cl)cc1)Nc1ccc(Cc2ccncc2)cc1	GPR7 antagonist 28 | GPR7 antag cf 32 | MCHR1 antag 49
Cc1nn(-c2ccccc2)c(C)c1/C=N/NC(=O)c1cc(-c2cccc3ccccc23)n[nH]1	none
CC(C)(C)c1ccc(-c2nc(NCc3cccnc3)c3ccccc3n2)cc1	GPR7 antagonist 23 | GPR7 antag cf 41 | MCHR1 antag 30
CC(C)c1ccccc1NC(=O)Cn1c(-c2ccccc2Cl)nc2ccccc21	GPR7 antagonist 23 | GPR7 antag cf inactive | MCHR1 antag inactive
CC(C)c1ccc(CN2CCSCC2)cc1	none
Cc1cccc(CN2CCNC2=O)c1	GPR7 antagonist 21 | GPR7 antag cf inactive | MCHR1 antag inactive
